From ChEMBL document CHEMBL1132212, “Structure-activity relationship of small-sized HIV protease inhibitors containing allophenylnorstatine” (J Med Chem, 1999) come the findings set out here.

In general, Cmax refers to the highest concentration seen after dosing. What is called inhibition is the relative decrease from the control value, in per cent. A word on the bioavailability: it is the share of a dose that reaches the circulation, judged against a reference dose that is usually intravenous. By AUC is commonly meant the area under the concentration-time curve, a measure of exposure. Lower therefore signals low exposure. The term Tmax denotes the time from dosing to the highest level. One may read the Ki as a dissociation constant, usually derived from enzyme kinetics or from competition with a known ligand. Broadly, the clearance is a measure of how efficiently the substance is removed, as volume per time. High values mean efficient removal, low ones inefficient removal. Usually half-life stands for the time in which the quantity being followed falls by half. What is called IC50 is the point on the concentration scale where inhibition reaches its midpoint.

Bounds are passed on as bounds.

The nature of series [1]: Volume of distribution (Vdss) was determined in dogs after intravenous administration of 25 mg/kg of the compound. It is filed as ADME, organism-based, Canis lupus familiaris. Details: dose 25 mg/kg, route intravenous. The settings on record: dog, in vivo, read-out: Vdss. An outline of the steps:
(§1)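 Male beagles (7–10 kg) were assigned six per group. Each received 25 mg/kg from a 12.5 mg/mL solution in 50% PEG-in-water, either as an iv bolus via the cephalic vein or by oral gavage, fed or fasted overnight. Plasma was measured by HPLC. Analysis was noncompartmental: trapezoidal AUC, terminal-slope t1/2, CL = dose/AUC, Vdss from AUMC/AUC, and F from oral vs iv AUC. Values are mean ± SEM.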

Series [2] in a line: Maximum plasma concentration (Cmax) was determined in dogs fed after oral administration of 25 mg/kg of the compound. It is filed as ADME, organism-based, Canis lupus familiaris. The settings on record: dog. Details: dose 25 mg/kg, route oral. An outline of the steps:
as §1

Series [3] has as its target Human immunodeficiency virus type 1 protease (Human immunodeficiency virus 1) (UniProt Q72874). In words: Inhibition of recombinant HIV-1 protease (NY-5) using 50 nM. Put shortly:
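Recombinant HIV-1 protease (NY5 sequence) was expressed in E. coli and purified. It was preincubated with inhibitor in DMSO for 5 min at 37 °C in MES–NaOH pH 6.0 with DTT and EDTA. Substrate H-SQNYPIV-OH was then added for 60 min at 37 °C, and the reaction was stopped with TFA. The PIV product was measured by reverse-phase HPLC at 215 nm against a synthetic standard.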

Series [4] can be described thus: Bioavailability in rat after i.d. administration. In kind it is ADME, organism-based. Conditions: in vivo. An outline of the steps:
(§2)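 Three male Sprague–Dawley rats (300–400 g) per compound were anesthetized and dosed at 10 mg/kg in 50% PEG. Dosing was iv via the femoral vein or id by tube into the duodenum. Plasma was extracted with internal standard and analyzed by C18 HPLC with UV at 210 nm. Analysis was noncompartmental; F was calculated from id vs iv AUC. Values are mean ± SEM.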

Series [5] in a line: Percent bioavailability (F%) was determined in dogs fed after oral administration of 25 mg/kg of the compound. It is filed as ADME, organism-based, Canis lupus familiaris. The settings on record: dog, in vivo. An outline of the steps:
as §1

The nature of series [6]: Maximum plasma concentration (Cmax) was determined in rats after intraduodenal administration of the drug. It is filed as ADME, organism-based. Details: route intraduodenal. Conditions: rat. Put shortly: as §2
For series [7], the system named is Canis familiaris. In words: Area under curve (AUC) was determined in fasted dogs after oral administration of 25 mg/kg of the compound. In kind it is ADME, organism-based, Canis lupus familiaris. Details: dose 25 mg/kg, route oral. The settings on record: dog, in vivo. An outline of the steps: as §1
Series [8] in a line: Time of maximum plasma concentration (Tmax) was determined in rats after intraduodenal administration of the drug. It is filed as ADME, organism-based. The settings on record: rat. Put shortly:
as §2

Series [9] in a line: Time of maximum plasma concentration (Tmax) was determined in fasted dogs after oral administration of 25 mg/kg of the compound. It is filed as ADME, organism-based, Canis lupus familiaris. Set-up: dose 25 mg/kg, route oral. The settings on record: dog. Put shortly:
as §1

The nature of series [10]: Time of maximum plasma concentration (Tmax) was determined in dogs fed after oral administration of 25 mg/kg of the compound. It is filed as ADME, organism-based, Canis lupus familiaris. Set-up: dose 25 mg/kg, route oral. The settings on record: dog. An outline of the steps: as §1
Series [11] has as its target Human immunodeficiency virus type 1 protease (Human immunodeficiency virus 1, UniProt Q72874). In words: Inhibition of recombinant HIV-1 protease (NY-5).
Series [12] in a line: Plasma clearance rate (CL) was determined in dogs after intravenous administration of 25 mg/kg of the compound. Set-up: dose 25 mg/kg, route intravenous. The settings on record: dog. It is filed as ADME, organism-based, Canis lupus familiaris. Put shortly:
as §1

A short description of series [13]: Plasma half life was determined in rats after intravenous administration of the drug. In kind it is ADME, organism-based. Conditions: rat. Put shortly: as §2
Series [14] is described as follows: Percent bioavailability (F%) was determined in fasted dogs after oral administration of 25 mg/kg of the compound. It is filed as ADME, organism-based, Canis lupus familiaris. Conditions: dog, in vivo. Put shortly:
as §1

Series [15] in a line: Toxic concentration was determined for CEM-SS cells. It is filed as toxicity, cell-based. The settings on record: human, read-out: TC50 (the source's name). An outline of the steps:
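CEM-SS cells (2.5 × 10^4 cells/mL) were exposed to compound in RPMI-1640 with 10% FCS and gentamicin for 6 days at 37 °C in 5% CO2. Viability was read by XTT staining, and TC50 was taken as the mean of duplicates.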

A further series deals with CEM-SS. Kind of series: Antiviral activity was determined based on inhibition of HIV-1 IIIB induced cytopathic effects in CEM-SS cells in vitro using tetrazolium reagent. In kind it is functional, cell-based. Conditions: Homo sapiens. An outline of the steps:
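CEM-SS cells (2.5 × 10^4 cells/mL) were cultured with HIV-1 IIIB and compound in RPMI-1640 with 10% FCS and gentamicin for 6 days at 37 °C in 5% CO2. The virus titer was set to kill all cells by day 6. Cytopathic effect was read by XTT staining, and IC50 was taken as the mean of duplicates.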
For orientation: Protection from cytopathic effect is a common read-out in antiviral testing.

The test system of series [16] is Canis familiaris. In words: Area under curve (AUC) was determined in dogs fed after intravenous administration of 25 mg/kg of the compound. It is filed as ADME, organism-based, Canis lupus familiaris. Details: dose 25 mg/kg, route intravenous. Conditions: dog, in vivo. Put shortly:
as §1

The subject of series [17] is Canis familiaris. Kind of series: Area under curve (AUC) was determined in dogs fed after oral administration of 25 mg/kg of the compound. In kind it is ADME, organism-based, Canis lupus familiaris. Details: dose 25 mg/kg, route oral. The settings on record: dog, in vivo. An outline of the steps: as §1
Series [18] is described as follows: Plasma half life was determined in dogs after intravenous administration of 25 mg/kg of the compound. Conditions: dog. Details: dose 25 mg/kg, route intravenous. In kind it is ADME, organism-based, Canis lupus familiaris. Put shortly: as §1
The nature of series [19]: Maximum plasma concentration (Cmax) was determined in fasted dogs after oral administration of 25 mg/kg of the compound. In kind it is ADME, organism-based, Canis lupus familiaris. Details: dose 25 mg/kg, route oral. Conditions: dog. Put shortly:
as §1

As to `Cc1ccccc1CNC(=O)[C@H]1N(C(=O)[C@@H](O)[C@H](Cc2ccccc2)NC(=O)c2cccc(O)c2C)CSC1(C)C`, the Vd in series [1] was found to be 1.58 L/kg. Further, the maximum concentration (Cmax) in series [2] is 4.02 µM; in [6], 0.7 µM; in [19], 5.3 µM. In addition, in [3], the inhibition came out at 96%. Further, the bioavailability amounted to 41.6% in [4], 32.6% in series [5] and 37.1% in series [14]. For the same compound, the results for the exposure (AUC) in the series on Canis familiaris [7], in the series on Canis familiaris [16] and with Canis familiaris [17] were 19.1 µM·h, 51.6 µM·h and 16.8 µM·h, respectively. In addition, the Tmax was 1 h in series [8], 1 h in series [9] and 1.5 h in series [10]. Further, in series [11], the Ki came to 0.33 nM. The compound further had a clearance in series [12] of 0.88 L/h/kg. The half-life in series [13] is 1.55 h; in series [18], 1.57 h. Further, the CC50 in [15] is more than 20000 nM. The compound also gave an IC50 with CEM-SS of 7 nM.
